The record followed here is ChEMBL document CHEMBL1139595, “Inhibition of IKK-2 by 2-[(aminocarbonyl)amino]-5-acetylenyl-3-thiophenecarboxamides” (Bioorg Med Chem Lett, 2005).

For assay [1], the target named is T1, Inhibitor of nuclear factor kappa-B kinase subunit beta (Homo sapiens, UniProt O14920).
T1 sequence (O14920 whole entry): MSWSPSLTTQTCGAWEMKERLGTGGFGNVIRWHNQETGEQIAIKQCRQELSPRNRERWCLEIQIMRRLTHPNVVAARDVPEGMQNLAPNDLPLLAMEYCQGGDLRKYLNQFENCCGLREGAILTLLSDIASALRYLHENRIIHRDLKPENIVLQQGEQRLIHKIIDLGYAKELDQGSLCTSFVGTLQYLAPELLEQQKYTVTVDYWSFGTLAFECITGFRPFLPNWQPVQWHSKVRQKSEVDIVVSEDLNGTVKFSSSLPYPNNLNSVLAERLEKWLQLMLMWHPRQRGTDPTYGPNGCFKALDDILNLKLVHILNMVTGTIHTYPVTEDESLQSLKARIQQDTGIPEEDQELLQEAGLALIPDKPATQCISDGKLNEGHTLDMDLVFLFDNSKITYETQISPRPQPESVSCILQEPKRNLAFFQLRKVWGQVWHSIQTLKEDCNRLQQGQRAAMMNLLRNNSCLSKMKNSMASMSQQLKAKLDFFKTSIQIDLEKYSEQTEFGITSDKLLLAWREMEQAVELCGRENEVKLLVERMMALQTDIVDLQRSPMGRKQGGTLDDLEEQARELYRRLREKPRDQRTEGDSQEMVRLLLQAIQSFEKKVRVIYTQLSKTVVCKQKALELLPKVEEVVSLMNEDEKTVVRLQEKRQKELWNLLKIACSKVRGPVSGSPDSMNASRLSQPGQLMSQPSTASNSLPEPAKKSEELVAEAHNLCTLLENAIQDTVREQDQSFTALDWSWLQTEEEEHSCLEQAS
Briefly: Inhibitory concentration against human recombinant I-kappa-B-kinase 2 from 3 experiments.

The nature of assay [2]: Inhibitory concentration against interleukin-8 production in rheumatoid arthritis-derived synovial fibroblasts (RASFs) from 2 experiments. In kind it is functional. As to conditions: Homo sapiens. The method, boiled down: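 Primary RASF from knee synovectomy tissue, grown in DMEM high glucose with 15% bovine serum and gentamicin. 1.5×10^4 cells/well attached overnight, moved to DMEM with 1% serum. Pre-treated 1 h with a seven-point dose series in 0.2% Me₂SO, then stimulated overnight with 1 ng/mL IL-1β. IL-8 in supernatant measured by ELISA; IC50 from curve.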

The nature of assay [3]: Lethal concentration towards rheumatoid arthritis-derived synovial fibroblasts using Alamar Blue reagent. Format: functional. The conditions noted are these: Homo sapiens; read-out: LC50 (the source's name). The method, boiled down: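 Primary RASF from knee synovectomy tissue, cultured in DMEM high glucose with 15% bovine serum; 1.5×10^4 cells/well in 1% serum, pre-treated 1 h with seven-point inhibitor doses in 0.2% Me2SO, then stimulated overnight with 1 ng/mL IL-1β. After removing the supernatant, Alamar Blue added, 2.5 h at 37 °C, 5% CO2; fluorescence read, LC50 derived.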
On the technique in general: The colour change of resazurin is a common sign of viable cells or microbes.

For assay [4], the target named is T2, Inhibitor of nuclear factor kappa-B kinase subunit beta (Homo sapiens) (UniProt O14920).
T2 sequence (whole entry): T1 sequence (O14920 whole entry)
Nature of the assay: Ratio of inhibitory concentration of rheumatoid arthritis-derived synovial fibroblasts to human recombinant I-kappa-B-kinase 2. In kind it is functional.

Consider `Cc1ccccc1C#Cc1cc(C(N)=O)c(NC(N)=O)s1`, for which the IC50 (usually the midpoint of a concentration-inhibition curve) in assay [1] amounted to 716 nM.
With `NC(=O)Nc1sc(C#Cc2cccc(NC(=O)C(F)(F)F)c2)cc1C(N)=O`, the IC50 in assay [1] came to 980 nM.
On to `NC(=O)Nc1sc(C#Cc2ccccc2F)cc1C(N)=O`, for which the IC50 in assay [1] was 620 nM.
`NC(=O)Nc1sc(C#Cc2ccsc2)cc1C(N)=O`: the IC50 in assay [1] amounted to 420 nM; in assay [2], 1180 nM. In addition, the CC50 in assay [3] was greater than 30000 nM. In assay [4], the Ratio is 2.8.
As for `NC(=O)Nc1sc(C#Cc2cccc(NC(=O)c3cccnc3)c2)cc1C(N)=O`, the IC50 in assay [1] came to 557 nM.
On the same count and under the same terms, the result for `CC(=O)Nc1cccc(C#Cc2cc(C(N)=O)c(NC(N)=O)s2)c1` reads 964 nM.
Take `NC(=O)Nc1sc(C#Cc2ccccc2Cl)cc1C(N)=O`: the IC50 in assay [1] is 1010 nM.
For the molecule `NC(=O)Nc1sc(C#Cc2cccc(NC(=O)c3ccncc3)c2)cc1C(N)=O`, the IC50 in assay [1] is 1850 nM.
Take `CCC(O)c1cc(C#Cc2cc(C(N)=O)c(NC(N)=O)s2)cs1` (stereo not drawn): the IC50 in assay [1] is 465 nM.
In the case of `COC(=O)NCCC(=O)Nc1cccc(C#Cc2cc(C(N)=O)c(NC(N)=O)s2)c1`, the IC50 in assay [1] stood at 4400 nM.
Regarding `NC(=O)Nc1sc(C#Cc2cccc(O)c2)cc1C(N)=O`, the IC50 worked out at 303 nM in assay [1] and 576 nM in assay [2]. Also, the CC50 in assay [3] worked out at 2720 nM. Moreover, in assay [4], the Ratio was determined as 1.9.
For the molecule `NC(=O)Nc1sc(C#Cc2cccc(N)c2)cc1C(N)=O`, the IC50 in assay [1] is 709 nM.
For the molecule `NC(=O)Nc1sc(C#Cc2cccc(NC(=O)c3ccccn3)c2)cc1C(N)=O`, in assay [1], the IC50 is greater than 20000 nM.
Turning to `CN(C)CC(=O)Nc1cccc(C#Cc2cc(C(N)=O)c(NC(N)=O)s2)c1`, the IC50 in assay [1] stood at 1880 nM.
The same measure, in the same setting: with `NC(=O)Nc1sc(C#Cc2cccc(NC(=O)c3ccccc3)c2)cc1C(N)=O` the figure was 704 nM.
In the case of `N#Cc1cc(C#Cc2cc(C(N)=O)c(NC(N)=O)s2)cs1`, the results for the IC50 in assay [1] and in assay [2] were 333 nM and 832 nM, respectively. Also, the CC50 in assay [3] is greater than 30000 nM. Also, the Ratio in assay [4] was 2.5.
Take `NC(=O)c1sc(-c2ccsc2)cc1N`: in assay [1], the IC50 was found to be 11200 nM.
Consider `CS(=O)(=O)Nc1cccc(C#Cc2cc(C(N)=O)c(NC(N)=O)s2)c1`, for which the IC50 turned out to be 454 nM in assay [1] and 12900 nM in assay [2]. In assay [3], the CC50 was greater than 30000 nM. Moreover, the Ratio in assay [4] is 28.
Take `NC(=O)Nc1sc(C#Cc2csc(CO)c2)cc1C(N)=O`: the IC50 in assay [1] was determined as 195 nM; in assay [2], 1130 nM. For the same molecule, the CC50 in assay [3] was greater than 30000 nM. Moreover, the Ratio in assay [4] turned out to be 5.8.
On to `NC(=O)Nc1sc(C#Cc2cccc(F)c2)cc1C(N)=O`, for which the IC50 amounted to 331 nM in assay [1] and 1650 nM in assay [2]. Besides, the CC50 in assay [3] was greater than 30000 nM. Also, the Ratio in assay [4] stood at 5.
Consider `CC(C)C(O)c1cc(C#Cc2cc(C(N)=O)c(NC(N)=O)s2)cs1` (stereo not drawn), for which, in assay [1], the IC50 amounted to 563 nM.
With `NC(=O)Nc1sc(C#CC2CC2)cc1C(N)=O`, the IC50 was found to be 273 nM in assay [1] and 3060 nM in assay [2]. Besides, in assay [3], the CC50 was greater than 30000 nM. Moreover, in assay [4], the Ratio worked out at 11.
